Granule exo inh: blocks lytic granule exocytosis; TALL-104 LAMP-1 surface exposure, flow cytometry; cells stimulated with thapsigargin and PMA; inhibition, % at 10 µM; 0.66% of 360,000 active;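 active means inhibition above about 55%, limit read from the data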
iPSC survival up: hiPSC single-cell survival enhancement | ATPlite luminescence; 100% = ROCK inhibitor wells, 0% = DMSO | survival enhancement, % at 20 µM | 0.044% of 360,000 active | AID 602274; in the data active means survival enhancement above about 18%;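 further: cells exposed to compounds for 16 hours before the ATP read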
MC4R ag barr: agonists of human melanocortin 4 receptor (MC4R) beta-arrestin; P32245; U2OS MC4R beta-arrestin complementation, luminescence; percent of melanotan II response, DMSO zero; activation, % at 8.9 µM; 0.98% of 360,000 active; AID 540308;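 active means activation above a per-plate cutoff, the mean activation of sample wells on that plate plus 3 SD, cut at about 8% in these data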
Target sequence (P32245 whole entry, looked up): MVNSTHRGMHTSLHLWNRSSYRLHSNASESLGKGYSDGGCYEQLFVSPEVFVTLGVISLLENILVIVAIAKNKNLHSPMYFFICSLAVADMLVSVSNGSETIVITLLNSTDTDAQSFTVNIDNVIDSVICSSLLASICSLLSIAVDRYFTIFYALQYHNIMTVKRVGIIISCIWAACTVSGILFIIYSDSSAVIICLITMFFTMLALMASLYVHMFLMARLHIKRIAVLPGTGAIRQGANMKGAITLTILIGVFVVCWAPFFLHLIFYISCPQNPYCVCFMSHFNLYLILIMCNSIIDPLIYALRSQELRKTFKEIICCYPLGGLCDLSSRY
MC4R antagonist: human MC4R antagonism in cAMP assay; P32245; MC4R-expressing cells, MTII-stimulated cAMP, LANCE TR-FRET; inhibition, % at 6.5 µM; 0.48% of 360,000 active;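 active means inhibition above its plate's cutoff, the mean of tested wells on that plate plus 3 SD, cut at about 29% in these data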;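 further: 0% = Melanotan II alone and 100% = Melanotan II plus saturating MCL0020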
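Material: U2OS-MC4R stable cell line | Reagent: Melanotan II challenge after compound preincubation | Doses: One concentration, 6.5 µM nominal | Incubation: 30-min compound preincubation, 1-h Melanotan II challenge, 1-h detection, room temperature | Signal: TR-FRET cAMP assay | Replicates: One well per compound, no replicates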
TbMetRS inhib: blocks T. brucei methionyl-tRNA synthetase activity. purified T. brucei MetRS, ATP depletion, Kinase-Glo luminescence. inhibition, % at 11.9 µM. 0.4% of 360,000 active;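 active means inhibition above a per-plate cutoff of the control wells' mean inhibition plus 3 SD, cut at about 5.5% in these data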;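 further: 0% = DMSO wells median and 100% = median of wells with control inhibitor compound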
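assay system = parasite MetRS enzyme | timing = 15 min preincubation, 2 h reaction, all 25 °C | evaluation = percent inhibition relative to median high and low control wells | medium = HEPES buffer containing pyrophosphatase, BSA, spermine, DTT | compound = single dose, 11.9 µM final nominal, 0.9% final DMSO | detection = Kinase-Glo luminescence, ATP depletion format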
ABCB6 inh MLPCN: blocks the human ABCB6 transporter | Q9NP58 | K562-ABCB6 porphyrin accumulation, flow cytometry, 1 h; hits give low values | fluorescence ratio to DMSO, % at 10 µM | 0.19% of 360,000 active | AID 602162;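 active means fluorescence ratio to DMSO below 75%, the collection mean minus 3 SD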;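 further: signal is porphyrin accumulated inside mitochondria; 100% equals median channel fluorescence of DMSO control wells; lower ratio means ABCB6 inhibition with less porphyrin fluorescence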
MC4R barr ag: human MC4R beta-arrestin agonism confirmation | shares compounds with MC4R ag barr | U2OS MC4R beta-arrestin recruitment, luminescence; scaled DMSO 0%, Melanotan II 100% | activation, % at 8.9 µM | 31% of 2,400 active;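 active means mean activation across replicates above the hit cutoff set in the earlier primary screen, cut at about 8% in these data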
MOR DOR agonist: counter-screen for MC4R agonists: agonists of mu-delta opioid heterodimer. AID 602194. 5.8% of 2,400 active. U2OS PathHunter beta-arrestin, beta-gal luminescence; percent of deltorphin B response, DMSO zero. activation, % at 9.2 µM. shares compounds with MC4R ag barr;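 active means mean activation across replicates exceeds the hit threshold derived in the earlier primary screen, cut at about 18% in these data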;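 further: 100% = deltorphin B at 0.9 µM final and 0% = DMSO alone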
The depositor's hits bear a star; nt = not tested or not shown; ! = repeats disagree. Hits are enriched below; roughly 2.6% of the tested compounds scored in any of these assays.

SMILES | Granule exo inh | iPSC survival up | MC4R ag barr | MC4R antagonist | TbMetRS inhib | ABCB6 inh MLPCN | MC4R barr ag | MOR DOR agonist
COc1cccc(-c2cnc3c(NC=O)cc(-c4ccoc4)cn23)c1 | 11 | -2 | 44* | -2 | 0 | 103 | 34* | 0
Cc1cccc(NC(=S)NC(C)CCc2ccccc2)c1 (centres undefined) | 2 | -1 | 21* | 0 | 0 | 96 | 2 | 8
Cc1cc(C)c2nc(-n3nc(C)cc3N)cc(C)c2c1 | 1 | 0 | 15* | -8 | 0 | 97 | 2 | 3
N#Cc1ccccc1OCC(=O)Nc1c(C(=O)C2CC2)oc2ccccc12 | -2 | 1 | 22* | 0 | 0 | 77 | 8.9* | 7
Cc1ccc(NC(=O)c2ccc(NCCCN3CCOCC3)c([N+](=O)[O-])c2)cc1Cl | 3 | 0 | -1 | -7 | -1 | 81 | nt | nt
NC(=S)N/N=C/c1cc([N+](=O)[O-])ccc1OCCOc1ccccc1 | -1 | -4 | 16* | -12 | 1 | 98 | 2 | 4
O=c1[nH]c(SCCOc2cccc3ccccc23)nc2ccccc12 | -4 | 2 | 10* | 26 | 0 | 100 | 0 | 4
COc1cc(Cl)ccc1OCc1cc(C(=O)N2C[C@]3(C)C[C@H]2CC(C)(C)C3)no1 | 1 | 0 | 1 | 17 | 0 | 96 | nt | nt
CSc1ccc(OC2(C)CCN(Cc3ccc(C(C)C)cc3)C2)cc1 (centres undefined) | -8 | 1 | 12* | 5 | 0 | 95 | 2 | 6
COc1ccc(-c2oc3ccc(-c4ccc5c(c4)OCO5)cc3c2C#CC2(O)CCCCC2)cc1 | -3 | 2 | 15* | 8 | 1 | 98 | 17* | 4
CS(=O)(=O)c1ccc(-c2cc(NC=O)c3ncc(-c4ccc(F)cc4)n3c2)cc1 | -4 | -1 | 11* | -2 | 0 | 93 | 6 | 3
CN(C)CCOc1ccc(-c2c(-c3ccccc3)sc3ccccc23)cc1 | -19 | -7 | 23* | 15 | 0 | 92 | 38* | 17
N#Cc1ccccc1NC(=O)c1ccc(-c2ccccc2Cl)o1 | 0 | -1 | 22* | 1 | 0 | 95 | 7 | 6
COc1ccc(N2CCN(CC(=O)Nc3nnc(-c4ccccc4)s3)CC2)cc1 | 1 | 1 | 11* | 3 | -1 | 103 | 1 | 4
COc1ccccc1NC(=O)CCCN1C(=O)C2CC=CCC2C1=O (centres undefined) | 2 | 0 | -2 | 10 | 0 | 97 | nt | nt
CC(C)N1CCN(Cc2cnc(-c3ccccc3)s2)CC1CCO (centres undefined) | 0 | 1 | 0 | 7 | 0 | 100 | nt | nt
Cn1c(N)c(C(=O)CSc2nnc(C3CC3)n2-c2ccccc2)c(=O)n(C)c1=O | -4 | 2 | -2 | -1 | 0 | 92 | nt | nt
COc1cccc(-c2noc(-c3ccc4c(c3)OCO4)n2)c1 | 1 | 0 | 11* | 5 | 0 | 235 | 0 | 3
COc1ccccc1NS(=O)(=O)c1ccc(O)c(NC(=S)NCC2CCCO2)c1 (centres undefined) | 1 | 2 | 2 | -2 | 2 | 101 | nt | nt
COc1ccc(/C=N/n2c(=O)[nH]c3c([nH]c4ccc(Cl)cc43)c2=O)cc1CN1CCCCC1 | -4 | 0 | 0 | 2 | 4 | 96 | nt | nt
Cc1ccc(S(=O)(=O)NC(c2ccccc2)C(C)C(=O)n2nc(C)cc2C)cc1 (centres undefined) | 12 | -1 | 0 | 0 | -1 | 92 | nt | nt
CCCCNc1c(-c2ccc(-c3cccc(Cl)c3)cc2)nc2ccccn12 | 8 | -2 | 0 | 23 | 0 | 100 | nt | nt
Cc1ccc(NC(=O)c2ccc(N/N=C/c3cccc(O)c3)c([N+](=O)[O-])c2)cc1 | -3 | 0 | 9.9* | -8 | -1 | 100 | 5 | 15
COc1ccc(NC(=O)c2cc(-c3cc(Cl)ccc3OC)n[nH]2)cc1OC | -2 | -2 | 0 | 16 | 0 | 101 | nt | nt
COc1ccc(CCN2C(=O)c3ccncc3C2=O)cc1OC | 7 | 2 | 14* | 7 | 0 | 104 | 1 | 3
SMILES | Granule exo inh | iPSC survival up | MC4R ag barr | MC4R antagonist | TbMetRS inhib | ABCB6 inh MLPCN | MC4R barr ag | MOR DOR agonist
Cc1ccccc1SCC(=O)NCC1(N2CCCCC2)CCCCC1 | 4 | 0 | 2 | 9 | 0 | 93 | nt | nt
Cc1ccc(N(C(=O)c2ccc(S(=O)(=O)N3CCCC3)cc2)C2C=CS(=O)(=O)C2)cc1 (centres undefined) | -2 | 0 | -3 | -1 | 0 | 99 | nt | nt
CCCCNC(=O)c1ccc2nc(CC)c(N(C)Cc3ccc(OC)cc3)n2c1 | -7 | -1 | 3 | 6 | 0 | 96 | nt | nt
CCn1c2ccccc2c2cc(CNCc3ccc(OC)cc3OC)ccc21 | 44 | -1 | 41* | 2 | -1 | 100 | 52* | 21*
Cc1cccc(OCC2CCCN(Cc3nc(C4CC4)no3)C2)c1 (centres undefined) | -2 | 2 | -2 | 20 | -1 | 98 | nt | nt
OC(c1cccc(F)c1)c1ncc(-c2ccc(Oc3ccccc3)cc2)[nH]1 (centres undefined) | 29 | 4 | 10* | 17 | 0 | 94 | 4 | 10
CSC(=S)NCc1cccnc1 | -3 | -1 | 2 | -1 | -1 | 91 | nt | nt
CCCC(=O)Nc1ccc(-c2csc(N/N=C\c3ccncc3)n2)cc1 | 13 | -1 | 19* | 11 | 0 | 90 | 3 | 8
CC1(Oc2ccccc2)CCN(Cc2ccc(-c3ccccn3)cc2)C1 (centres undefined) | -5 | 7 | 8 | -1 | 0 | 96 | nt | nt
CC(=O)Nc1cc(-c2ccccc2)cn2c(-c3ccc(F)c(Cl)c3)cnc12 | 41 | 0 | 22* | -3 | 0 | 108 | 21* | 4
CCOc1cc(/C=C2\CCn3c2nc2cc(Cl)ccc2c3=O)ccc1O | -8 | 0 | 12* | 11 | 0 | 98 | 9.2* | 2
CCN(Cc1ccccc1)S(=O)(=O)c1ccc(S(=O)(=O)N(Cc2ccccn2)Cc2ccco2)cc1 | 1 | -3 | 13* | -2 | -1 | 97 | 4 | 3
Cc1cc(OCC(=O)NCC2CCC(C(=O)O)CC2)c2c(C)c(Cc3ccccc3)c(=O)oc2c1 (centres undefined) | 6 | 0 | -3 | 8 | 1 | 101 | nt | nt
CN(c1ccccc1)S(=O)(=O)c1cccc(NC(=O)CCNC(=O)c2ccco2)c1 | 11 | 9 | -2 | 7 | 0 | 93 | nt | nt
CC(NC(=O)CN1C(=O)NC(c2ccccc2)(c2ccccc2)C1=O)c1cccs1 (centres undefined) | -1 | -2 | -1 | -2 | -1 | 98 | nt | nt

Screens (PubChem BioAssay)
